Only some compounds are listed: those with a hit (about 4.7% of all), similar ones and a draw of the others.
GAA850 FXN act: FXN promoter activators, primary screen, cell-based, luciferase luminescence, HEK293 lucGAA850; HEK293 lucGAA850 FXN promoter luciferase reporter, 24 h; percent of 10 µM SAHA response; activation, % at 6 µM; 360,000 tested, 0.56% active; AID 540364, 2011;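 active = activation above the average of all compounds screened plus 3 SD, cutoff fixed separately per campaign, cut at about 7.5% in these data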;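 also: 0% = DMSO wells and 100% = 10 µM SAHA wells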
AHR activator: AHR activators, primary screen, cell-based, luminescence, luciferase reporter, human. activation, % at 5 µM. AID 2796, 2010. 320,000 tested, 2.5% active. AHR-responsive luciferase reporter cells. Aryl hydrocarbon receptor (Homo sapiens), P35869; in the data active = activation above about 47%;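 also: 0% = vehicle wells and 100% = reference agonist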
MC4R barr agon: MC4R agonists recruiting beta-arrestin, primary screen, cell-based, luminescence, agonist arm of biased-ligand search; Melanocortin receptor 4 (Homo sapiens), P32245; U2OS MC4R beta-arrestin complementation; percent of melanotan II response, DMSO zero; activation, % at 8.9 µM; 360,000 tested, 0.98% active;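 active = activation above a per-plate cutoff, the mean activation of sample wells on that plate plus 3 SD, cut at about 8% in these data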
Target sequence (P32245 whole entry, looked up): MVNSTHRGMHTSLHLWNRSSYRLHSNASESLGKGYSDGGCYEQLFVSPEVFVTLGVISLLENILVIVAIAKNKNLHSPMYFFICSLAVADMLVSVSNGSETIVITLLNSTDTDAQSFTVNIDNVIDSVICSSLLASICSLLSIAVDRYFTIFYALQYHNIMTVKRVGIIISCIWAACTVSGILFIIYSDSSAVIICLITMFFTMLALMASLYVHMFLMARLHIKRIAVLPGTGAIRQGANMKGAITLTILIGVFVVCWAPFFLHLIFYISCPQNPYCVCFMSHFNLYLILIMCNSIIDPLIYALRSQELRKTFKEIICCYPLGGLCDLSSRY
HTR2A ag: mouse Htr2a agonists via beta-arrestin recruitment, primary screen, cell-based, luminescence; 5-hydroxytryptamine receptor 2A (Mus musculus), P35363; CHO-K1 mHTR2A beta-arrestin complementation; percent of 30 µM serotonin response; activation, % at 7.6 µM; 360,000 tested, 0.66% active; AID 624169, 2012;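 active = activation above a run cutoff, the mean activation of all tested compounds plus 3 SD, cut at about 14% in these data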;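 also: 0% = plate median of compound wells and 100% = 30 µM serotonin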
MC4R antag cAMP: MC4R antagonists of cAMP signaling, primary screen, cell-based, TR-FRET, antagonist arm of biased-ligand search | Melanocortin receptor 4 (Homo sapiens), P32245 | MC4R-expressing cells, MTII-stimulated cAMP, LANCE TR-FRET | inhibition, % at 6.5 µM | 360,000 tested, 0.48% active;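 active = inhibition above its plate's cutoff, the mean of tested wells on that plate plus 3 SD, cut at about 29% in these data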;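 also: 0% = Melanotan II alone and 100% = Melanotan II plus saturating MCL0020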
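material = U2OS cells stably expressing human melanocortin 4 receptor (MC4R) | also added = Melanotan II challenge | dosing = single nominal compound dose of 6.5 µM | detection = TR-FRET with Eu-cAMP and labeled anti-cAMP, 671 nm | replication = singlicate | timing = compound 30 min, challenge 1 h, detection 1 h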
OPRM1 ag: OPRM1 agonists via beta-arrestin recruitment, confirmation, counter-screen for mouse HTR2A agonist project, cell-based, luminescence, single concentration; shares compounds with HTR2A ag; U2OS OPRM1 beta-arrestin PathHunter; DMSO 0%, DAMGO 9.3 µM 100%; activation, % at 9.3 µM; 2,300 tested, 5.3% active; AID 624380, 2012;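 active = mean activation above the mean of DMSO-only wells plus 3 SD, cut at about 0.5% in these data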
m5-HT2A ag conf: mouse HTR2A agonists, beta-arrestin recruitment, confirmation, cell-based, luminescence, CHO-K1 PathHunter, triplicate | shares compounds with HTR2A ag | 2,300 tested, 19% active | activation, % at 7.6 µM | DMSO 0%, 30 µM serotonin 100%;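 active = mean activation across triplicates above the hit threshold derived in the original primary screen, cut at about 15% in these data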
* hit, by the source's call; nt = no result shown.

SMILES | GAA850 FXN act | AHR activator | MC4R barr agon | HTR2A ag | MC4R antag cAMP | OPRM1 ag | m5-HT2A ag conf
Nc1c(C(=O)Nc2ccc3c(c2)OCCO3)nnn1Cc1ccccc1Cl | 4 | -11 | -1 | 18* | -3 | 0 | 4
OCCCn1c(CCNc2nc(-c3ccc(Cl)cc3)cs2)nc2cc(C(F)(F)F)ccc21 | 2 | 41 | 2 | -1 | 12 | nt | nt
O=C(Cc1ccccc1)NNC1CC(=O)N(c2ccc(Oc3ccccc3)cc2)C1=O (stereo not drawn) | 2 | -2 | 2 | 17* | 3 | -1 | -2
CCc1cc(=O)oc2c(C)c(O)c(CN3CCCCC3)cc12 | -1 | 6 | 1 | 22* | 19 | -1 | -2
O=S(=O)(Nc1cccc(-c2nc3cccnc3s2)c1)c1ccc2c(c1)CCCC2 | 1 | 16 | 1 | 9 | 8 | nt | nt
CCOc1cc2c3c(c1)C1(C(=O)N3C(C)(C)C=C2C)C(C#N)=C(N)Oc2cc(O)ccc21 (stereo not drawn) | -4 | 21 | 2 | -2 | -9 | nt | nt
O=C(CN(C(=O)c1csnn1)c1ccc2c(c1)OCCO2)NCc1ccccc1 | 3 | 0 | 3 | 15* | 6 | -1 | -4
COc1ccc(NC(=O)C2CCN(c3nc(-c4ccc(OC)cc4)no3)CC2)cc1 | -7 | -3 | 4 | 17* | 10 | 0 | 0
Cc1ccc(CN2CCNC(=O)C2CC(=O)O)o1 (stereo not drawn) | 4 | 3 | 0 | 21* | -1 | -1 | -4
O=C(c1ccccc1F)N1CCN(Cc2nc3sc4c(c3c(=O)[nH]2)CCCC4)CC1 | -1 | 9 | -2 | 16* | 5 | -1 | -4
COc1ccc(OCCN2CCC(C(=O)NC(c3ccc(Cl)cc3)c3ncccc3C)CC2)cc1 (stereo not drawn) | -2 | nt | 0 | 2 | 10 | nt | nt
Cc1sc2nc(SCc3ccc(C(=O)O)cc3)n(Cc3ccco3)c(=O)c2c1C | -2 | 0 | -1 | 16* | 2 | 0 | 8
Cc1cc(C(=O)N2CCC2(C)C(=O)O)nn1C(C)(C)C (stereo not drawn) | -1 | nt | -2 | 1 | 17 | nt | nt
COc1cccc(N2CCN(S(=O)(=O)c3ccc4nc(-c5ccccc5)[nH]c4c3)CC2)c1 | -1 | 19 | 8 | 16* | 6 | 0 | -1
Cc1onc(-c2ccccc2Cl)c1C(=O)OCC(=O)N1CCN(c2ccccc2)CC1 | 2 | 4 | -1 | -3 | 10 | nt | nt
O=C(CN(Cc1ccccc1Cl)C(=O)c1csnn1)NCc1ccc2c(c1)OCO2 | 0 | 3 | -2 | -1 | 6 | nt | nt
CC(Sc1cnc2ccccc2n1)C(=O)O (stereo not drawn) | 1 | 7 | -1 | 1 | 25 | nt | nt
O=C(Nc1ccc(C(=O)O)cc1)/C(=C/c1ccc2c(c1)OCO2)NC(=O)c1cccc(Br)c1 | 2 | 5 | -1 | 19* | 5 | 0 | -5
CC(C(=O)NCc1ccc(F)cc1)n1ccc2cc(S(=O)(=O)N3CCCC3)ccc21 (stereo not drawn) | -2 | 1 | 0 | 15* | 6 | 0 | 0
C=CCNC(=S)N/N=C/c1ccc(-c2cccc([N+](=O)[O-])c2)o1 | -1 | 4 | -2 | 1 | 5 | nt | nt
Cn1c(COc2ccccc2O)[n+](C)c2ccccc21 | 2 | -1 | 0 | -1 | -2 | nt | nt
COc1cc(/C=C/C(=O)c2ccc3c(c2)OCCO3)cc(Br)c1OCC(=O)N(C)C | -8 | -3 | -1 | 18* | 7 | -1 | -6
COc1ccc(NC(=O)CN2C(=O)NC3(CCCCCC3)C2=O)cc1Cl | 1 | 0 | -2 | 6 | -2 | nt | nt
Cc1cc(C)c(-c2c(N)cc(Br)cc2Br)c(N)c1 | 1 | nt | 3 | -6 | 16 | nt | nt
CCCCC(=O)Nc1ccc(Cl)cc1F | 0 | nt | 0 | 17* | 7 | 0 | 2
SMILES | GAA850 FXN act | AHR activator | MC4R barr agon | HTR2A ag | MC4R antag cAMP | OPRM1 ag | m5-HT2A ag conf
Nc1nonc1-n1nnc(C(=O)N/N=C/c2ccc(OCc3ccccc3)cc2)c1COc1ccc(F)cc1 | -1 | 3 | 0 | -2 | 9 | nt | nt
O=C(COC(=O)/C=C/c1cccc(C(F)(F)F)c1)NC(=O)NC1CCCC1 | 0 | nt | 2 | 16* | 2 | 0 | -3
CC1COC(c2cccn2Cc2ccccc2Cl)=N1 (stereo not drawn) | 2 | -1 | -1 | 24* | 5 | 0 | -2
CC1CN(C(=O)CSc2nc(N)c(NC(=O)c3ccc(C(F)(F)F)cc3)c(=O)[nH]2)CC(C)O1 (stereo not drawn) | 2 | nt | 0 | 2 | 8 | nt | nt
CC(C)C[C@H]1CN(CCCC[C@H]2CNC(=O)C(=O)N2CCc2ccccc2)C(=O)C(=O)N1CCC1CCCCC1 | nt | nt | nt | 1 | nt | nt | nt
O=C(Nc1ccc2c(c1)OCCO2)C(CCc1ccccc1)N(Cc1ccccc1)Cc1ccccc1 (stereo not drawn) | nt | nt | nt | 18* | nt | -1 | -6
O=C(CSCc1ccc(Cl)cc1)Nc1ccc(S(=O)(=O)N2CCOCC2)cc1 | 2 | 0 | -1 | -4 | 15 | nt | nt
COc1cc(NC(=O)CN2C(=O)C(c3ccccc3)=NC2(C)C)cc(OC)c1 | 2 | 5 | 0 | 28* | 2 | 0 | -4
COc1ccc(NC(=O)CCCCCN2C(=O)c3cccc([N+](=O)[O-])c3C2=O)c(OC)c1 | 2 | -3 | 0 | 1 | 16 | nt | nt
CC1CCC(C(C)C)C(OC(=O)CSc2nc(N)cc(=O)[nH]2)C1 (stereo not drawn) | 0 | 4 | -1 | 2 | 21 | nt | nt
CC1(C(=O)NS(=O)(=O)c2ccccc2Cl)CCN1C(=O)c1ccccc1CCc1ccccc1 (stereo not drawn) | -1 | nt | 1 | 4 | 10 | nt | nt
COC(=O)c1sccc1NC(=O)c1ccccc1C(=O)O | 1 | 0 | 2 | 4 | 6 | nt | nt
CCCc1cc(=O)[nH]c(SCC(=O)N2c3ccccc3CC2C)n1 (stereo not drawn) | 0 | 1 | -2 | 14* | 7 | 0 | -4
Cn1nccc1C(=O)Nc1nnc(C2CC2)s1 | 1 | 26 | 1 | 15* | 21 | 0 | 3
O=C(COc1ccc(Br)cc1)Nc1ccc(C(=O)Nc2ccccc2C(=O)O)cc1 | -1 | 7 | -1 | 18* | 2 | 0 | 5
